Among the data in ChEMBL document CHEMBL1127343, “"Glycylcyclines". 3. 9-Aminodoxycyclinecarboxamides” (1994) are MIC values, retold here.

Format in all cases: functional
Assay [1] relates to Escherichia coli. Kind of assay: In vitro antibacterial activity was measured on gram negative bacteria Escherichia coli J3272 tet-C(efflux resistance) cell lines.
Assay [2] has as its system Escherichia coli. Kind of assay: In vitro antibacterial activity was measured on gram negative bacteria Escherichia coli J3272 tet-D(efflux resistance) cell lines.
Assay [3] deals with Escherichia coli. Put plainly: In vitro antibacterial activity was measured on gram negative bacteria Escherichia coli PRP-1 tet-a(efflux resistance) cell lines.
In assay [4] the test system is Escherichia coli. Kind of assay: In vitro antibacterial activity was measured on gram negative bacteria Escherichia coli UBMS 88-1 tet-B(efflux resistance) cell lines.
The test system of assay [5] is Escherichia coli. Kind of assay: In vitro antibacterial activity was measured on gram negative bacteria Escherichia coli UBMS 90-4 tet-M (ribosomal protection) cell lines. Put shortly:
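Agar dilution MIC on Mueller-Hinton II agar. Inoculum (1–5) × 10^5 CFU/mL, drug range 32–0.004 μg/mL. Plates incubated 18 h at 35 °C in a forced-air incubator. MIC is the lowest concentration that inhibits growth. The strain panel covered tetracycline-sensitive and -resistant strains. Tetracycline, minocycline and doxycycline were run as standards in each assay.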

The subject of assay [6] is Escherichia coli. Put plainly: In vitro antibacterial activity was measured on gram negative bacteria Escherichia coli UBMS 90-5 sensitive cell lines. Put shortly:
(§1)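 MIC by agar dilution on Mueller-Hinton II agar; inoculum (1–5) × 10^5 CFU/mL; antibiotic range 32–0.004 μg/mL; plates incubated 18 h at 35 °C in forced-air incubator. MIC taken as lowest concentration inhibiting growth. Tetracycline, minocycline and doxycycline run as standards in each assay.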

For assay [7], the system named is Staphylococcus aureus. Kind of assay: In vitro antibacterial activity was measured on gram positive bacteria Staphylococcus aureus UBMS 88-7 tet-k(efflux resistance) cell lines.
In assay [8] the test system is Staphylococcus aureus. Kind of assay: In vitro antibacterial activity was measured on gram positive bacteria Staphylococcus aureus UBMS 90-1 tet-M (ribosomal protection) cell lines. The method in brief: as §1
Assay [9] concerns Staphylococcus aureus. Kind of assay: In vitro antibacterial activity was measured on gram positive bacteria Staphylococcus aureus UBMS 90-3 sensitive cell lines. Put shortly:
as §1

In assay [10] the test system is Staphylococcus aureus. Kind of assay: In vitro antibacterial activity was measured on gram positive bacteria Staphylococcus aureus smith cell lines. The method in brief:
as §1

Converted amounts (≈) assume the structure as drawn.

Take `CC(C)[C@H](N)C(=O)Nc1ccc2c(c1O)C(=O)C1=C(O)[C@]3(O)C(O)=C(C(N)=O)C(=O)[C@@H](N(C)C)C3[C@@H](O)C1[C@H]2C` (stereo not given in full): the MIC against Escherichia coli [1] was 8 µg/mL (≈ 14.3 µM); against Escherichia coli [2], 1 µg/mL (≈ 1.79 µM); in the assay with Escherichia coli [3], 32 µg/mL (≈ 57.3 µM); in the assay with Escherichia coli [4], 4 µg/mL (≈ 7.16 µM); in the assay with Escherichia coli [5], 2 µg/mL (≈ 3.58 µM); in the assay with Escherichia coli [6], 2 µg/mL (≈ 3.58 µM). In addition, the MIC against Staphylococcus aureus [7] came to 8 µg/mL (≈ 14.3 µM); against Staphylococcus aureus [8], 2 µg/mL (≈ 3.58 µM); against Staphylococcus aureus [9] it was 0.5 µg/mL (≈ 0.895 µM); against Staphylococcus aureus [10], 1 µg/mL (≈ 1.79 µM).

Take `CC(C)C[C@H](N)C(=O)Nc1ccc2c(c1O)C(=O)C1=C(O)[C@]3(O)C(O)=C(C(N)=O)C(=O)[C@@H](N(C)C)C3[C@@H](O)C1[C@H]2C` (stereo not given in full): the MIC with Escherichia coli [1] is 4 µg/mL (≈ 6.99 µM); in the assay on Escherichia coli [3], 16 µg/mL (≈ 27.9 µM); against Escherichia coli [4], 2 µg/mL (≈ 3.49 µM); in the assay with Escherichia coli [5], 1 µg/mL (≈ 1.75 µM); against Escherichia coli [6] it was 1 µg/mL (≈ 1.75 µM); in the assay on Staphylococcus aureus [7], 2 µg/mL (≈ 3.49 µM). Besides, the figures for the MIC against Staphylococcus aureus [8], against Staphylococcus aureus [9] and against Staphylococcus aureus [10] were 1 µg/mL (≈ 1.75 µM), 0.5 µg/mL (≈ 0.873 µM) and 0.5 µg/mL (≈ 0.873 µM), respectively.

On to `C[C@H]1c2ccc(NC(=O)[C@@H](N)CC3CCCCC3)c(O)c2C(=O)C2=C(O)[C@]3(O)C(O)=C(C(N)=O)C(=O)[C@@H](N(C)C)C3[C@@H](O)C21` (stereo not given in full), for which the MIC in the assay on Escherichia coli [1] was 8 µg/mL (≈ 13.1 µM); in the assay on Escherichia coli [2] it was 2 µg/mL (≈ 3.26 µM); with Escherichia coli [3], 8 µg/mL (≈ 13.1 µM); against Escherichia coli [4] it was 8 µg/mL (≈ 13.1 µM); against Escherichia coli [5], 4 µg/mL (≈ 6.53 µM); in the assay on Escherichia coli [6] it was 4 µg/mL (≈ 6.53 µM). Further, the MIC was 2 µg/mL (≈ 3.26 µM) in the assay on Staphylococcus aureus [7], 8 µg/mL (≈ 13.1 µM) against Staphylococcus aureus [8], 0.5 µg/mL (≈ 0.816 µM) against Staphylococcus aureus [9] and 1 µg/mL (≈ 1.63 µM) with Staphylococcus aureus [10].

As for `CC[C@H](C)[C@H](N)C(=O)Nc1ccc2c(c1O)C(=O)C1=C(O)[C@]3(O)C(O)=C(C(N)=O)C(=O)[C@@H](N(C)C)C3[C@@H](O)C1[C@H]2C` (stereo not given in full), the MIC in the assay with Escherichia coli [1] worked out at 4 µg/mL (≈ 6.99 µM); in the assay on Escherichia coli [2], 0.5 µg/mL (≈ 0.873 µM); with Escherichia coli [3], 16 µg/mL (≈ 27.9 µM); in the assay on Escherichia coli [4], 2 µg/mL (≈ 3.49 µM); in the assay with Escherichia coli [5] it was 1 µg/mL (≈ 1.75 µM); in the assay on Escherichia coli [6], 1 µg/mL (≈ 1.75 µM). Also, the MIC turned out to be 2 µg/mL (≈ 3.49 µM) against Staphylococcus aureus [7], 1 µg/mL (≈ 1.75 µM) with Staphylococcus aureus [8], 0.25 µg/mL (≈ 0.437 µM) with Staphylococcus aureus [9] and 1 µg/mL (≈ 1.75 µM) against Staphylococcus aureus [10].

For `C[C@H](N)C(=O)Nc1ccc2c(c1O)C(=O)C1=C(O)[C@]3(O)C(O)=C(C(N)=O)C(=O)[C@@H](N(C)C)C3[C@@H](O)C1[C@H]2C` (stereo not given in full), the MIC was over 32 µg/mL in the assay on Escherichia coli [1]; over 32 µg/mL in the assay on Escherichia coli [3]; 16 µg/mL (≈ 30.2 µM) in the assay on Escherichia coli [4]; 8 µg/mL (≈ 15.1 µM) in the assay with Escherichia coli [5]; 8 µg/mL (≈ 15.1 µM) with Escherichia coli [6]; over 32 µg/mL in the assay on Staphylococcus aureus [7]. For the same molecule, the results for the MIC in the assay on Staphylococcus aureus [8], in the assay with Staphylococcus aureus [9] and in the assay with Staphylococcus aureus [10] were 8 µg/mL (≈ 15.1 µM), 2 µg/mL (≈ 3.77 µM) and 2 µg/mL (≈ 3.77 µM), respectively.

For `CN(C)CC(=O)Nc1ccc2c(c1O)C(=O)C1=C(O)[C@]3(O)C(O)=C(C(N)=O)C(=O)[C@@H](N(C)C)[C@@H]3CC1C2` (stereo not given in full), the MIC in the assay with Escherichia coli [1] was 2 µg/mL (≈ 3.89 µM); against Escherichia coli [3], 2 µg/mL (≈ 3.89 µM); with Escherichia coli [4], 1 µg/mL (≈ 1.94 µM); in the assay with Escherichia coli [5], 0.25 µg/mL (≈ 0.486 µM); against Escherichia coli [6] it was 0.25 µg/mL (≈ 0.486 µM); against Staphylococcus aureus [7], 1 µg/mL (≈ 1.94 µM). Moreover, the MIC against Staphylococcus aureus [8] came out at 0.25 µg/mL (≈ 0.486 µM); against Staphylococcus aureus [9], 0.12 µg/mL (≈ 0.233 µM); against Staphylococcus aureus [10], 0.12 µg/mL (≈ 0.233 µM).

Consider `CN(C)CC(=O)Nc1cc(N(C)C)c2c(c1O)C(=O)C1=C(O)[C@]3(O)C(O)=C(C(N)=O)C(=O)[C@@H](N(C)C)[C@@H]3CC1C2` (stereo not given in full), for which the MIC with Escherichia coli [1] came to 2 µg/mL (≈ 3.59 µM); against Escherichia coli [3] it was 2 µg/mL (≈ 3.59 µM); in the assay on Escherichia coli [4], 0.5 µg/mL (≈ 0.897 µM); against Escherichia coli [5] it was 0.25 µg/mL (≈ 0.448 µM); with Escherichia coli [6], 0.25 µg/mL (≈ 0.448 µM); in the assay with Staphylococcus aureus [7], 2 µg/mL (≈ 3.59 µM). Moreover, the MIC in the assay with Staphylococcus aureus [8] is 0.5 µg/mL (≈ 0.897 µM); against Staphylococcus aureus [9] it was 0.25 µg/mL (≈ 0.448 µM); with Staphylococcus aureus [10] it was 0.25 µg/mL (≈ 0.448 µM).

Take `CC(C)C[C@H](N)C(=O)Nc1ccc2c(c1O)C(=O)C1=C(O)[C@]3(O)C(O)=C(C(N)=O)C(=O)[C@@H](N(C)C)C3CC1C2` (stereo not given in full): the MIC was 4 µg/mL (≈ 7.37 µM) against Escherichia coli [1]; 1 µg/mL (≈ 1.84 µM) in the assay on Escherichia coli [2]; 4 µg/mL (≈ 7.37 µM) in the assay with Escherichia coli [3]; 4 µg/mL (≈ 7.37 µM) in the assay on Escherichia coli [4]; 2 µg/mL (≈ 3.69 µM) in the assay with Escherichia coli [5]; 2 µg/mL (≈ 3.69 µM) in the assay with Escherichia coli [6]. The figures for the MIC with Staphylococcus aureus [8], in the assay with Staphylococcus aureus [9] and against Staphylococcus aureus [10] were 1 µg/mL (≈ 1.84 µM), 1 µg/mL (≈ 1.84 µM) and 2 µg/mL (≈ 3.69 µM), respectively.
